In ChEMBL document CHEMBL2331334, “Hybrid furoxanyl N-acylhydrazone derivatives as hits for the development of neglected diseases drug candidates” (Eur J Med Chem, 2013):
Values after ≈ are worked out from the molar mass of the structure shown.

Columns and labels:
[1] = test system: Mycobacterium tuberculosis; experiment: Antimycobacterial activity against Mycobacterium tuberculosis H37Rv assessed as growth inhibition after 5 days by MTT assay; assay type: functional; settings: 120 h
In short: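 MTB inoculum made from 20–30-day slant growth in Tween 80/0.2% BSA, adjusted to McFarland No. 1, then diluted in 7H9GC broth (Middlebrook 7H9, glycerol, Casitone, OADC). Final inoculum about 1.2 × 10^6 CFU/mL. Compounds taken from DMSO stock to final 0.4–25 in broth, with a DMSO control. Plates run 5 days at 37 °C, then tetrazolium (MTT)–Tween 80 added for a further 24 h at 37 °C. Read-out is MIC.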

Salmonella typhimurium [2] = experiment: Mutagenicity in Salmonella typhimurium TA98 at 6.2 to 500 ug/plate in presence of S9 fraction; assay type: toxicity, organism-based; settings: salmonella enterica subsp. enterica serovar typhimurium
In short: (§1)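 Direct plate incorporation with S. typhimurium TA98 on minimal glucose agar (Vogel-Bonner E, 40% glucose). Compounds in DMSO assayed in triplicate at doses starting from the highest non-toxic dose, with or without Aroclor-treated mouse liver S9. Controls: DMSO, 4-nitro-o-phenylenediamine (−S9), 2-aminofluorene (+S9). Revertants counted manually; mutagenic if ≥2× negative control at two consecutive doses.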

[3] = Aqueous stability of the compound in Tris.HCl buffer at pH 7.4 at 1 mM after 24 hrs by spectrophotometric analysis; assay type: physicochemical; settings: pH 7.4, 24 h, 1000 µM
In short: (§2)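 Compound from DMSO stock, 1 mM final in aqueous buffer (KCl·HCl pH 2, acetate pH 5, Tris·HCl pH 7.4 or 8.3), incubated 37 °C for 24 h. Absorbance spectrum 250–450 nm compared with a freshly prepared, unincubated solution. TLC of ethyl acetate extracts to confirm or exclude decomposition products.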

Trypanosoma cruzi [4] = experiment: Trypanosomicidal activity against axenic epimastigote stage of Trypanosoma cruzi Tulahuen 2 assessed as growth inhibition; assay type: functional, organism-based
In short: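 Tulahuen 2 epimastigotes grown axenically at 28 °C in BHI-tryptose with 5% FCS, harvested late log phase, 3×10^6/mL in 24-well plates. Compound added from DMSO stock (≤1% DMSO). Growth as A590 at day 0 and day 5; % inhibition from blank-corrected absorbances; ID50 = concentration halving absorbance relative to untreated controls.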

[5] = Aqueous stability of the compound in Tris.HCl buffer at pH 8.3 at 1 mM after 24 hrs by spectrophotometric analysis; assay type: physicochemical; settings: pH 8.3, 24 h, 1000 µM; in short: as §2
[6] = Aqueous stability of the compound in acetate buffer at pH 5 at 1 mM after 24 hrs by spectrophotometric analysis; assay type: physicochemical; settings: pH 5, 24 h, 1000 µM; in short: as §2
[7] = Selectivity index, ratio of IC50 for mouse J774.1 cells to IC50 for axenic amastigote stage of Leishmania amazonensis MHOM/BR/76/LTB-012; assay type: toxicity; settings: read-out: Ratio IC50
[8] = Cytotoxicity against mouse J774.1 cells assessed as cell viability after 48 hrs by MTT assay; assay type: cell-based; settings: J774.1, 48 h
In short: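 J774.1 macrophages in DMEM with 4 mM L-glutamine and 10% heat-inactivated FCS, 5×10^4 cells/well, attached 48 h at 37 °C, 5% CO2. Exposed 48 h to compounds (12.5–400.0 µM) or vehicle. MTT 0.1 mg/mL final, 3 h at 37 °C; formazan dissolved in DMSO/glycine buffer pH 10.5, A560. IC50 by linear regression versus solvent control.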

Leishmania amazonensis = experiment: Leishmanicidal activity against axenic amastigote stage of Leishmania amazonensis MHOM/BR/76/LTB-012 assessed as growth inhibition after 72 hrs by MTT assay; assay type: functional, organism-based; settings: MHOM/BR/76/LTB-012, 72 h
In short: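 L. amazonensis axenic amastigotes (MHOM/BR/76/LTB-012), weekly passages in MAA/20 at 32 °C, 5% CO2. Seeded in 96-well plates; compounds in DMSO at 100 to 1 final, 72 h. MTT added for 4 h, stopped with 50% isopropanol–10% SDS, 30 min agitation at room temperature, A570. Triplicate; % inhibition versus control, IC50 from several concentrations.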

[9] = Aqueous stability of the compound in KCl.HCl buffer at pH 2 at 1 mM after 24 hrs by spectrophotometric analysis; assay type: physicochemical; settings: pH 2, 24 h, 1000 µM; in short: as §2
Salmonella typhimurium [10] = experiment: Mutagenicity in Salmonella typhimurium TA98 at 6.2 to 500 ug/plate in absence of S9 fraction; assay type: toxicity, organism-based; settings: salmonella enterica subsp. enterica serovar typhimurium; in short: as §1
Trypanosoma cruzi [11] = experiment: Trypanosomicidal activity against amastigote stage of Trypanosoma cruzi Tulahuen C4 transfected with beta-D-galactosidase infected in african green monkey Vero cells assessed as growth inhibition incubated 5 days prior to beta-D-galactopyranoside addition measured after 4 to 5 hrs by colorimetric assay; assay type: functional, organism-based
In short: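 VERO monolayer in phenol red-free RPMI 1640 with 10% FCS, infected with 5×10^4 LacZ-transfected Tulahuen C4 trypomastigotes/well, 24 h at 37 °C, 5% CO2. Compounds added for 5 days. CPRG substrate added, 4–5 h at 37 °C, A570. Actives (>50% inhibition) retested in duplicate at 10.0–0.16; IC50 by logarithmic regression versus untreated control.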

Plasma = experiment: Metabolic stability in human plasma at pH 3 at 40 uM after 3 hrs; assay type: ADME, cell-free; settings: pH 3, 3 h
[12] = Selectivity index, ratio of IC50 for mouse J774.1 cells to MIC for Mycobacterium tuberculosis H37Rv; assay type: functional
In short: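 Cytotoxicity: J774.1 macrophages in DMEM with 4 mM L-glutamine and 10% heat-inactivated FCS, seeded at 5 × 10^4/well, attached 48 h at 37 °C, 5% CO2. Exposed 48 h to 12.5–400.0 µM compound or vehicle. MTT at 0.1 mg/mL final for 3 h, formazan dissolved in DMSO/glycine buffer pH 10.5, A560 read. IC50 by linear regression, divided by the MIC against the same MTB strain.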

[13] = Ratio of compound IC50 to amphotericin B IC50 for mouse J774.1 cells; assay type: ADME; settings: read-out: Ratio IC50
Salmonella typhimurium [14] = experiment: Mutagenicity in Salmonella typhimurium TA98 at 3.1 to 250 ug/plate in presence of S9 fraction; assay type: toxicity, organism-based; settings: salmonella enterica subsp. enterica serovar typhimurium; in short: as §1
[15] = Selectivity index, ratio of IC50 for mouse J774.1 cells to IC50 for amastigote stage of Trypanosoma cruzi Tulahuen C4; assay type: toxicity; settings: read-out: Ratio IC50
[16] = Selectivity index, ratio of IC50 for african green monkey Vero cells to IC50 for amastigote stage of Trypanosoma cruzi Tulahuen C4; assay type: toxicity, cell-based; settings: read-out: Ratio IC50
Salmonella typhimurium [17] = experiment: Mutagenicity in Salmonella typhimurium TA98 at 3.1 to 250 ug/plate in absence of S9 fraction; assay type: toxicity, organism-based; settings: salmonella enterica subsp. enterica serovar typhimurium; in short: as §1
Salmonella typhimurium [18] = experiment: Mutagenicity in Salmonella typhimurium TA98 at 4.9 to 400 ug/plate in absence of S9 fraction; assay type: toxicity, organism-based; settings: salmonella enterica subsp. enterica serovar typhimurium; in short: as §1
Salmonella typhimurium [19] = experiment: Mutagenicity in Salmonella typhimurium TA98 at 4.9 to 400 ug/plate in presence of S9 fraction; assay type: toxicity, organism-based; settings: salmonella enterica subsp. enterica serovar typhimurium; in short: as §1
Salmonella typhimurium [20] = experiment: Mutagenicity in Salmonella typhimurium TA98 at 20 ug/plate in absence of S9 fraction; assay type: toxicity, organism-based; settings: salmonella enterica subsp. enterica serovar typhimurium
In short: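 TA98 direct plate incorporation on minimal glucose agar (Vogel-Bonner E, 40% glucose), without S9. Compounds in DMSO were run in triplicate, highest dose nontoxic to bacteria. 4-nitro-o-phenylenediamine (20.0 per plate) was the positive control and DMSO the negative. Revertants were counted manually. Mutagenic meant at least double the negative-control revertants at two consecutive doses. Values are means of two independent experiments.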

Salmonella typhimurium [21] = experiment: Mutagenicity in Salmonella typhimurium TA98 at 150 ug/plate in absence of S9 fraction; assay type: toxicity, organism-based; settings: salmonella enterica subsp. enterica serovar typhimurium; in short: as §1
Salmonella typhimurium [22] = experiment: Mutagenicity in Salmonella typhimurium TA98 at 150 ug/plate in presence of S9 fraction; assay type: toxicity, organism-based; settings: salmonella enterica subsp. enterica serovar typhimurium; in short: as §1
[23] = Cytotoxicity against mouse J774.1 cells assessed as cell viability after 72 hrs by MTT assay; assay type: cell-based; settings: J774.1, 72 h
Salmonella typhimurium [24] = experiment: Mutagenicity in Salmonella typhimurium TA98 at 500 ug/plate in presence of S9 fraction; assay type: toxicity, organism-based; settings: salmonella enterica subsp. enterica serovar typhimurium; in short: as §1
Salmonella typhimurium [25] = experiment: Mutagenicity in Salmonella typhimurium TA98 at 500 ug/plate in absence of S9 fraction; assay type: toxicity, organism-based; settings: salmonella enterica subsp. enterica serovar typhimurium; in short: as §1

SMILES	MIC [1] [µM]	Stability [3]	IC50 (Trypanosoma cruzi [4]) [µM]	Stability [5]	Stability [6]	selectivity ratio [7]	IC50 [8] [µM]	IC50 (Leishmania amazonensis) [µM]	Stability [9]	IC50 (Trypanosoma cruzi [11]) [µM]	Stability (Plasma)	Selectivity Index [12]	selectivity ratio [15]	also measured
Cc1c(/C=N/NC(=O)c2ccncc2)no[n+]1[O-]	1.6 (≈ 0.396 µg/mL)	Stable	> 300	Stable	Stable	> 16	> 400	25.3	Stable	> 40.5	Stable	>250		Activity (Salmonella typhimurium [2]): Non-toxic; Activity (Salmonella typhimurium [10]): Non-toxic
COc1cc(/C=N/NC(=O)c2no[n+]([O-])c2C)ccc1O	> 85.6					> 235	> 400	1.7						Activity (Salmonella typhimurium [2]): Non-toxic; selectivity ratio [13]: 50; Activity (Salmonella typhimurium [10]): Non-toxic
Cc1nc2ccccn2c1C(=O)N/N=C/c1c(-c2ccccc2)no[n+]1[O-]	17.3 (≈ 6.27 µg/mL)	Stable	5		Stable		56.2		Stable	0.91	Stable	3.2	62	Activity (Salmonella typhimurium [14]): Non-toxic; selectivity ratio [16]: 12; Activity (Salmonella typhimurium [17]): Non-toxic
O=C(N/N=C/c1c(-c2ccccc2)no[n+]1[O-])c1ccncc1	0.6 (≈ 0.186 µg/mL)	Stable	11	Stable	Stable		> 400		Stable	6.4	Stable	>667	> 63	Activity (Salmonella typhimurium [18]): Non-toxic; Activity (Salmonella typhimurium [19]): Non-toxic; selectivity ratio [16]: 2.5
Nc1ccc([N+](=O)[O-])cc1N														Activity (Salmonella typhimurium [20]): Toxic
O=C(N/N=C/c1ccc2no[n+]([O-])c2c1)c1ccncc1	0.35 (≈ 0.0991 µg/mL)	Stable	33.4	Stable	Stable		135		Stable	5.6	Stable	385	24	Activity (Salmonella typhimurium [21]): Toxic; Activity (Salmonella typhimurium [22]): Toxic; selectivity ratio [16]: 2.5
O=C(N/N=C/c1c(-c2ccccc2)no[n+]1[O-])c1ccc2c(c1)OCO2	> 71	Stable	50	Stable	Stable		162		Stable	< 30.7	Stable	<2	> 5	Activity (Salmonella typhimurium [14]): Non-toxic; Activity (Salmonella typhimurium [17]): Non-toxic
O=C(N/N=C/c1ccc2no[n+]([O-])c2c1)c1cnn(-c2ccccc2)c1	> 17.9		29.5			27	37.1	1.4		> 30.9		<2		selectivity ratio [13]: 5
C[C@@H]1[C@H](O)[C@@H](C)/C=C/C=C/C=C/C=C/C=C/C=C/C=C/[C@H](O[C@@H]2O[C@H](C)[C@@H](O)[C@H](N)[C@@H]2O)C[C@@H]2O[C@](O)(C[C@@H](O)C[C@@H](O)[C@H](O)CC[C@@H](O)C[C@@H](O)CC(=O)O[C@H]1C)C[C@H](O)[C@H]2C(=O)O [AMPHOTERICIN B]						4.7								IC50 [23]: 0.52 µM
O=C(N/N=C/c1ccc2no[n+]([O-])c2c1)c1ccc2c(c1)OCO2	> 76.7		50			134	174	1.3		> 28.4		<2	< 5	Activity (Salmonella typhimurium [2]): Non-toxic; selectivity ratio [13]: 28.5; Activity (Salmonella typhimurium [10]): Non-toxic
Cc1[nH]cnc1C(=O)N/N=C/c1ccc2no[n+]([O-])c2c1	43.7 (≈ 12.5 µg/mL)		172				33.9			> 35		0.8	< 1	Activity (Salmonella typhimurium [24]): Toxic; Activity (Salmonella typhimurium [25]): Toxic
